Legend:
[1] = Antiviral activity against […] infected in HuH7 cells expressing T7 RNA polymerase assessed as reduction in viral RNA replication incubated for 24 hrs by luciferase reporter gene assay; type: functional, organism-based; details: B3, Huh-7, 24 h
Method in brief: (§1)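 Huh-T7 cells (DMEM, 2 mM glutamine, penicillin/streptomycin, 10% FCS growth or 2% maintenance, G-418 400 μg·mL⁻¹) transfected with enteroviral replicon. Compound added in growth medium at 40 μM for screening or 0, 1.25, 2.5, 5, 10, 20, 40 μM for EC50. After 24 h, cells lysed and luciferase activity read. Triplicate or quadruplicate, mean ± SD.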

rhinovirus B14 = experiment: Antiviral activity against Human rhinovirus 14 infected in HeLa Rh cells assessed as reduction in virus-induced cytopathic effect incubated for 3 days by MTS assay; type: functional, organism-based; details: Rhinovirus B, 72 h
Method in brief: (§2)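 CPE reduction assay. RD (EV-A71) or HeLa Rh (EV-D68, HRV) cells seeded 24 h earlier in medium with 2% FCS; HRV2/HRV14 medium contained 30 mM MgCl₂. Serial compound dilutions added with virus. At 3 days post infection, 5% MTS added for 1 h at 37 °C and OD498 read. EC50 taken as 50% protection versus controls by logarithmic interpolation; morphology also checked microscopically.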

[2] = Inhibition of human coronavirus NL63 M protease using Dabcyl-KTSAVLQ-SGFRKM-E(Edans)-NH2 as substrate incubated for 10 mins by fluorospectrometry
Method in brief: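 0.5 μM final HCoV-NL63 Mpro preincubated 10 min at 37 °C with inhibitor (0–100 μM) in pH 7.3 Tris buffer (100 mM NaCl, 1 mM EDTA, 1 mM DTT). Cleavage of 20 μM Dabcyl-KTSAVLQ↓SGFRKM-E(Edans)-NH₂ followed by fluorescence at 460 nm with 360 nm excitation. IC50 from triplicate measurements, mean ± SD.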

[3] = Inhibition of Enterovirus A71 protease 3C using DabcylKEALFQ-GPPQF-E(Edans)-NH2 as substrate incubated for 10 mins by fluorospectrometry
Method in brief: (§3)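 FRET cleavage assay in 20 mM Tris-HCl, 100 mM NaCl, 1 mM EDTA, 1 mM DTT, pH 7.3. Final enzyme 2 μM for CVB3 3Cpro or 3 μM for EV-A71 3Cpro, preincubated with inhibitor (0–100 μM) for 10 min at 37 °C. Reaction started with 20 μM final Dabcyl-KEALFQ↓GPPQF-E(Edans)-NH₂. Edans dequenching read at ex 360/em 460 nm. Triplicate, mean ± SD.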

Enterovirus A71 [4] = experiment: Antiviral activity against Enterovirus A71 infected in RD cells assessed as reduction in virus-induced cytopathic effect incubated for 3 days by MTS assay; type: functional, organism-based; details: Enterovirus A, 72 h; method in brief: as §2
[5] = system: Middle East respiratory syndrome-related coronavirus; experiment: Antiviral activity against Middle East respiratory syndrome coronavirus infected in Vero cells assessed as reduction in virus-induced cytopathic effect incubated for 3 days by non-radioactive cell proliferation assay; type: functional, organism-based; details: 72 h
Enterovirus A71 [6] = experiment: Antiviral activity against Enterovirus A71 infected in HuH7 cells expressing T7 RNA polymerase assessed as reduction in viral RNA replication incubated for 24 hrs by luciferase reporter gene assay; type: functional, organism-based; details: Enterovirus A, Huh-7, 24 h; method in brief: as §1
Human coronavirus 229E = experiment: Antiviral activity against Human coronavirus 229E infected in HuH7 cells expressing T7 RNA polymerase assessed as reduction in virus-induced cytopathic effect incubated for 48 hrs by Alamar blue based assay; type: functional, organism-based; details: Huh-7, 48 h
[7] = Therapeutic index, ratio of CC50 for human RD cells to EC50 for Enterovirus A71 infected in human RD cells; type: toxicity, cell-based; details: read-out: Ratio CC50/EC50
Method in brief: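 RD cells were seeded 24 h ahead in 2% FCS medium, then given compound serial dilutions plus EV-A71 (BRCR) inoculum. After 3 days, MTS was added for 1 h at 37 °C and OD498 read. EC50 was interpolated as the concentration giving 50% protection from CPE. CC50 was measured on uninfected host cells by viability or cytotoxicity kits. Index = CC50/EC50.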

[8] = Therapeutic index, ratio of CC50 for human HuH7 cells expressing T7 RNA polymerase to EC50 for […] infected in human HuH7 cells expressing T7 RNA polymerase; type: toxicity, cell-based; details: read-out: Ratio CC50/EC50
[9] = Cytotoxicity against human HeLa Rh cells assessed as reduction in cell viability incubated for 3 days by MTS assay; type: cell-based
[10] = Cytotoxicity against human HuH7 cells expressing T7 RNA polymerase assessed as reduction in cell viability incubated for 2 days by non-radioactive cell proliferation assay; type: cell-based, Huh-7
[11] = Therapeutic index, ratio of CC50 for human HeLa Rh cells to EC50 for Human rhinovirus 2 infected in human HeLa Rh cells; type: toxicity, cell-based; details: read-out: Ratio CC50/EC50
SARS-CoV [12] = experiment: Antiviral activity against SARS coronavirus infected in Vero E6 cells assessed as reduction in virus-induced cytopathic effect incubated for 2 days by non-radioactive cell proliferation assay; type: functional, organism-based; details: Severe acute respiratory syndrome-related coronavirus, Vero C1008, 48 h
[13] = Therapeutic index, ratio of CC50 for human HeLa Rh cells to EC50 for Human rhinovirus 14 infected in human HeLa Rh cells; type: toxicity, cell-based; details: read-out: Ratio CC50/EC50
[14] = Cytotoxicity against human RD cells assessed as reduction in cell viability incubated for 3 days by MTS assay; type: cell-based
SARS-CoV [15] = experiment: Antiviral activity against SARS coronavirus infected in HuH7 cells expressing T7 RNA polymerase assessed as reduction in viral RNA replication incubated for 24 hrs by luciferase reporter gene assay; type: functional, organism-based; details: Severe acute respiratory syndrome-related coronavirus, Huh-7, 24 h
Method in brief: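 SARS-CoV replicon (DNA-launched, Renilla luciferase reporter) was transfected into Huh-T7 cells at 80–90% confluency. Compound at 0, 1.25, 2.5, 5, 10, 20 or 40 µM in growth medium was added after transfection. At 24 h, cells were lysed and luciferase activity measured. Runs were in triplicate or quadruplicate, reported as mean ± SD.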

[16] = Therapeutic index, ratio of CC50 for human HeLa Rh cells to EC50 for Enterovirus D68 infected in human HeLa Rh cells; type: toxicity, cell-based; details: read-out: Ratio CC50/EC50
rhinovirus A2 = experiment: Antiviral activity against Human rhinovirus 2 infected in HeLa Rh cells assessed as reduction in virus-induced cytopathic effect incubated for 3 days by MTS assay; type: functional, organism-based; details: Rhinovirus A, 72 h; method in brief: as §2
[17] = Therapeutic index, ratio of CC50 for human HuH7 cells expressing T7 RNA polymerase to EC50 for Human coronavirus 229E infected in human HuH7 cells expressing T7 RNA polymerase; type: toxicity, cell-based; details: read-out: Ratio CC50/EC50
Method in brief: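 Huh7 cells were infected with HCoV-229E at […] for 1.5 h at 37 °C and washed. Complete DMEM containing inhibitor (0–40 µM) was added. […] CC50 came from a parallel AlamarBlue viability assay normalised to no-inhibitor and 1% Triton X-100 controls. Therapeutic index = CC50/EC50.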

[18] = Antiviral activity against […] infected in HuH7 cells expressing T7 RNA polymerase assessed as reduction in virus-induced cytopathic effect incubated for 2 days by non-radioactive cell proliferation assay; type: functional, organism-based; details: B3, Huh-7, 48 h
enterovirus D68 = experiment: Antiviral activity against Enterovirus D68 infected in HeLa Rh cells assessed as reduction in virus-induced cytopathic effect incubated for 3 days by MTS assay; type: functional, organism-based; details: Enterovirus D, 72 h; method in brief: as §2
[19] = system: Middle East respiratory syndrome-related coronavirus; experiment: Antiviral activity against Middle East respiratory syndrome coronavirus infected in HuH7 cells expressing T7 RNA polymerase assessed as reduction in virus-induced cytopathic effect incubated for 2 days by non-radioactive cell proliferation assay; type: functional, organism-based; details: Huh-7, 48 h
[20] = Therapeutic index, ratio of CC50 for monkey Vero E6 cells to EC50 for SARS coronavirus infected in monkey Vero E6 cells; type: toxicity, cell-based, Vero C1008; details: read-out: Ratio CC50/EC50
[21] = Therapeutic index, ratio of CC50 for human HuH7 cells expressing T7 RNA polymerase to EC50 for Middle East respiratory syndrome coronavirus infected in human HuH7 cells expressing T7 RNA polymerase; type: toxicity, cell-based; details: read-out: Ratio CC50/EC50
[22] = Inhibition of SARS coronavirus M protease using Dabcyl-KTSAVLQ-SGFRKM-E(Edans)-NH2 as substrate incubated for 10 mins by fluorospectrometry; parameters: species or system Severe acute respiratory syndrome-related coronavirus
Method in brief: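 FRET cleavage assay with 0.5 µM recombinant SARS-CoV Mpro (authentic termini) in 20 mM Tris-HCl, 100 mM NaCl, 1 mM EDTA, 1 mM DTT, pH 7.3. Enzyme was preincubated with inhibitor (0–100 µM) for 10 min at 37 °C, then 20 µM final substrate was added. Fluorescence was read at ex 360/em 460 nm. Triplicate, mean ± SD; IC50 from curve fitting.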

[23] = Therapeutic index, ratio of CC50 for monkey Vero cells to EC50 for Middle East respiratory syndrome coronavirus infected in monkey Vero cells; type: toxicity, cell-based; details: read-out: Ratio CC50/EC50
[24] = Inhibition of […] protease 3C using DabcylKEALFQ-GPPQF-E(Edans)-NH2 as substrate incubated for 10 mins by fluorospectrometry; parameters: species or system Coxsackievirus; method in brief: as §3

Structure (SMILES): O=C(/C=C/c1ccccc1)N[C@@H](Cc1ccccc1)C(=O)N[C@@H](C[C@@H]1CCNC1=O)C(=O)C(=O)NCc1ccccc1
- EC50 [1]: 4.5 µM
- EC50 (rhinovirus B14): 4.3 µM
- IC50 [2]: > 50 µM
- IC50 [3]: 1.22 µM
- EC50 (Enterovirus A71 [4]): 9.8 µM
- EC50 [5]: 13.4 µM
- EC50 (Enterovirus A71 [6]): 4.5 µM
- EC50 (Human coronavirus 229E): 11.8 µM
- selectivity ratio [7]: > 10
- selectivity ratio [8]: > 10
- CC50 at 72 h [9]: 35.5 µM
- CC50 at 48 h [10]: > 265 µM
- selectivity ratio [11]: > 15
- EC50 (SARS-CoV [12]): 5.8 µM
- selectivity ratio [13]: > 15
- CC50 at 72 h [14]: 97 µM
- EC50 (SARS-CoV [15]): 2 µM
- selectivity ratio [16]: > 10
- EC50 (rhinovirus A2): 5.6 µM
- selectivity ratio [17]: > 10
- EC50 [18]: 14 µM
- EC50 (enterovirus D68): 0.48 µM
- EC50 [19]: 0.0048 µM
- selectivity ratio [20]: > 10
- selectivity ratio [21]: > 10
- IC50 [22]: 1.95 µM
- selectivity ratio [23]: > 10
- IC50 [24]: 6.56 µM

Source: ChEMBL document CHEMBL4402565, “α-Ketoamides as Broad-Spectrum Inhibitors of Coronavirus and Enterovirus Replication: Structure-Based Design, Synthesis, and Activity Assessment” (J Med Chem, 2020)
